In ChEMBL document CHEMBL1134439, “Radioiodinated styrylbenzenes and thioflavins as probes for amyloid aggregates” (J Med Chem, 2001):
pKi: −log10 of the molar value.

Columns and labels:
[1] = tested on: Mus musculus; assay: Biodistribution was measured in mice heart 6 hours after intravenous injection of [125I]-labeled styrylbenzene.; format: ADME, organism-based; conditions: in vivo
Outline: (§1)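 ICR mice (2-3 months old, 20-30 g) under ether anesthesia received 5-10 µCi ¹²⁵I tracer in 0.15 mL saline by tail-vein injection. Animals were killed by cardiac excision at set times post-injection. Organs were removed, weighed and γ-counted. Values are % dose per organ against diluted injectate aliquots, taking blood and muscle as 7% and 40% of body weight. Mean of 3-4 mice ± SD.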

[2] = tested on: Mus musculus; assay: Biodistribution was measured in mice heart 60 minutes after intravenous injection of [125I]-labeled styrylbenzene.; format: ADME, organism-based; conditions: in vivo, 1 h; outline: as §1
[3] = tested on: Mus musculus; assay: Biodistribution was measured in mice kidney 2 minutes after intravenous injection of [125I]-labeled styrylbenzene.; format: ADME, organism-based; conditions: in vivo; outline: as §1
[4] = tested on: Mus musculus; assay: Biodistribution was measured in mice kidney 24 hours after intravenous injection of [125I]-labeled styrylbenzene.; format: ADME, organism-based; conditions: in vivo; outline: as §1
[5] = tested on: Mus musculus; assay: Biodistribution was measured in mice kidney 30 minutes after intravenous injection of [125I]-labeled styrylbenzene.; format: ADME, organism-based; conditions: in vivo, 0.5 h; outline: as §1
[6] = tested on: Mus musculus; assay: Biodistribution was measured in mice kidney 6 hours after intravenous injection of [125I]-labeled styrylbenzene.; format: ADME, organism-based; conditions: in vivo; outline: as §1
[7] = tested on: Mus musculus; assay: Biodistribution was measured in mice kidney 60 minutes after intravenous injection of [125I]-labeled styrylbenzene.; format: ADME, organism-based; conditions: in vivo, 1 h; outline: as §1
[8] = tested on: Mus musculus; assay: Biodistribution was measured in mice liver 2 minutes after intravenous injection of [125I]-labeled styrylbenzene.; format: ADME, organism-based; conditions: in vivo; outline: as §1
[9] = tested on: Mus musculus; assay: Biodistribution was measured in mice liver 24 hours after intravenous injection of [125I]-labeled styrylbenzene.; format: ADME, organism-based; conditions: in vivo; outline: as §1
[10] = tested on: Mus musculus; assay: Biodistribution was measured in mice liver 30 minutes after intravenous injection of [125I]-labeled styrylbenzene.; format: ADME, organism-based; conditions: in vivo, 0.5 h; outline: as §1
[11] = tested on: Mus musculus; assay: Biodistribution was measured in mice liver 60 minutes after intravenous injection of [125I]-labeled styrylbenzene.; format: ADME, organism-based; conditions: in vivo, 1 h; outline: as §1
[12] = tested on: Mus musculus; assay: Biodistribution was measured in mice muscle 24 hourss after intravenous injection of [125I]-labeled styrylbenzene.; format: ADME, organism-based, Muscle tissue; conditions: in vivo; outline: as §1
[13] = tested on: Mus musculus; assay: Biodistribution was measured in mice muscle 30 minutes after intravenous injection of [125I]-labeled styrylbenzene.; format: ADME, organism-based, Muscle tissue; conditions: in vivo, 0.5 h; outline: as §1
[14] = tested on: Mus musculus; assay: Biodistribution was measured in mice muscle 6 hours after intravenous injection of [125I]-labeled styrylbenzene.; format: ADME, organism-based, Muscle tissue; conditions: in vivo; outline: as §1
[15] = tested on: Mus musculus; assay: Biodistribution was measured in mice muscle 60 minutes after intravenous injection of [125I]-labeled styrylbenzene.; format: ADME, organism-based, Muscle tissue; conditions: in vivo, 1 h; outline: as §1
[16] = tested on: Mus musculus; assay: Biodistribution was measured in mice skin 2 minutes after intravenous injection of [125I]-labeled styrylbenzene.; format: ADME, organism-based, Zone of skin; conditions: in vivo; outline: as §1
[17] = tested on: Mus musculus; assay: Biodistribution was measured in mice skin 24 hours after intravenous injection of [125I]-labeled styrylbenzene.; format: ADME, organism-based, Zone of skin; conditions: in vivo; outline: as §1
[18] = tested on: Mus musculus; assay: Biodistribution was measured in mice skin 30 minutes after intravenous injection of [125I]-labeled styrylbenzene.; format: ADME, organism-based, Zone of skin; conditions: in vivo, 0.5 h; outline: as §1
[19] = tested on: Mus musculus; assay: Biodistribution was measured in mice skin 6 hours after intravenous injection of [125I]-labeled styrylbenzene.; format: ADME, organism-based, Zone of skin; conditions: in vivo; outline: as §1
[20] = tested on: Mus musculus; assay: Biodistribution was measured in mice skin 60 minutes after intravenous injection of [125I]-labeled styrylbenzene.; format: ADME, organism-based, Zone of skin; conditions: in vivo, 1 h; outline: as §1
[21] = tested on: Mus musculus; assay: Biodistribution was measured in mice spleen 2 minutes after intravenous injection of [125I]-labeled styrylbenzene.; format: ADME, organism-based; conditions: in vivo; outline: as §1
[22] = tested on: Mus musculus; assay: Biodistribution was measured in mice spleen 24 hours after intravenous injection of [125I]-labeled styrylbenzene.; format: ADME, organism-based; conditions: in vivo
[23] = tested on: Mus musculus; assay: Biodistribution was measured in mice spleen 30 minutes after intravenous injection of [125I]-labeled styrylbenzene.; format: ADME, organism-based; conditions: in vivo, 0.5 h
Outline: (§2)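 ICR mice (2-3 months old, 20-30 g) under ether anesthesia; 0.15 mL saline containing 5-10 µCi ¹²⁵I tracer injected into tail vein. Sacrifice by cardiac excision at set times; organs removed, weighed, γ-counted. Expressed as % dose per organ versus diluted aliquots of injectate. Mean of three or four mice ± SD.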

[24] = tested on: Mus musculus; assay: Biodistribution was measured in mice spleen 60 minutes after intravenous injection of [125I]-labeled styrylbenzene.; format: ADME, organism-based; conditions: in vivo, 1 h; outline: as §2
[25] = tested on: Mus musculus; assay: Biodistribution was measured in mice blood 2 minutes after intravenous injection of [125I]-labeled styrylbenzene.; format: ADME, organism-based; conditions: in vivo; outline: as §1
[26] = tested on: Mus musculus; assay: Biodistribution was measured in mice blood 24 hours after intravenous injection of [125I]-labeled styrylbenzene.; format: ADME, organism-based; conditions: in vivo; outline: as §1
[27] = tested on: Mus musculus; assay: Biodistribution was measured in mice blood 30 minutes after intravenous injection of [125I]-labeled styrylbenzene.; format: ADME, organism-based; conditions: in vivo, 0.5 h; outline: as §1
[28] = tested on: Mus musculus; assay: Biodistribution was measured in mice lung 2 minutes after intravenous injection of [125I]-labeled styrylbenzene.; format: ADME, organism-based; conditions: in vivo; outline: as §1
[29] = tested on: Mus musculus; assay: Biodistribution was measured in mice lung 24 hours after intravenous injection of [125I]-labeled styrylbenzene.; format: ADME, organism-based; conditions: in vivo, in the assay text read “thioflavin” for “styrylbenzene”; outline: as §1
[30] = tested on: Mus musculus; assay: Biodistribution was measured in mice lung 30 minutes after intravenous injection of [125I]-labeled styrylbenzene.; format: ADME, organism-based; conditions: in vivo, 0.5 h; outline: as §1
[31] = tested on: Mus musculus; assay: Biodistribution was measured in mice lung 6 hours after intravenous injection of [125I]-labeled styrylbenzene.; format: ADME, organism-based; conditions: in vivo, in the assay text read “thioflavin” for “styrylbenzene”; outline: as §1
[32] = tested on: Mus musculus; assay: Biodistribution was measured in mice lung 60 minutes after intravenous injection of [125I]-labeled styrylbenzene.; format: ADME, organism-based; conditions: in vivo, 1 h; outline: as §1
[33] = tested on: Mus musculus; assay: Biodistribution was measured in mice muscle 2 minutes after intravenous injection of [125I]-labeled styrylbenzene.; format: ADME, organism-based, Muscle tissue; conditions: in vivo, in the assay text read “thioflavin” for “styrylbenzene”; outline: as §1
[34] = tested on: Mus musculus; assay: Biodistribution was measured in mice brain 6 hours after intravenous injection of [125I]-labeled styrylbenzene; format: ADME, organism-based; conditions: in vivo; outline: as §1
[35] = tested on: Mus musculus; assay: Biodistribution was measured in mice brain 60 minutes after intravenous injection of [125I]-labeled styrylbenzene; format: ADME, organism-based; conditions: in vivo, 1 h; outline: as §1
[36] = tested on: Mus musculus; assay: Biodistribution was measured in mice heart 2 minutes after intravenous injection of [125I]-labeled styrylbenzene.; format: ADME, organism-based; conditions: in vivo; outline: as §1
[37] = tested on: Mus musculus; assay: Biodistribution was measured in mice heart 24 hours after intravenous injection of [125I]-labeled styrylbenzene.; format: ADME, organism-based; conditions: in vivo; outline: as §1
[38] = tested on: Mus musculus; assay: Biodistribution was measured in mice heart 30 minutes after intravenous injection of [125I]-labeled styrylbenzene.; format: ADME, organism-based; conditions: in vivo, 0.5 h; outline: as §1
[39] = tested on: Mus musculus; assay: Biodistribution was measured in mice blood 6 hours after intravenous injection of [125I]-labeled styrylbenzene.; format: ADME, organism-based; conditions: in vivo; outline: as §1
[40] = tested on: Mus musculus; assay: Biodistribution was measured in mice blood 60 minutes after intravenous injection of [125I]-labeled styrylbenzene.; format: ADME, organism-based; conditions: in vivo, 1 h; outline: as §1
[41] = tested on: Mus musculus; assay: Biodistribution was measured in mice brain 2 minutes after intravenous injection of [125I]-labeled styrylbenzene; format: ADME, organism-based; conditions: in vivo, in the assay text read “thioflavin” for “styrylbenzene”; outline: as §1
[42] = tested on: Mus musculus; assay: Biodistribution was measured in mice brain 24 hours after intravenous injection of [125I]-labeled styrylbenzene; format: ADME, organism-based; conditions: in vivo, in the assay text read “thioflavin” for “styrylbenzene”; outline: as §1
[43] = tested on: Mus musculus; assay: Biodistribution was measured in mice brain 30 minutes after intravenous injection of [125I]-labeled styrylbenzene; format: ADME, organism-based; conditions: in vivo, 0.5 h; outline: as §1
[44] = target: Amyloid-beta precursor protein (Homo sapiens, UniProt P05067); assay: Inhibition constant for aggregates of amyloid beta compared to [125I]IMSB
Amyloid-beta precursor protein, sequence (P05067 whole entry): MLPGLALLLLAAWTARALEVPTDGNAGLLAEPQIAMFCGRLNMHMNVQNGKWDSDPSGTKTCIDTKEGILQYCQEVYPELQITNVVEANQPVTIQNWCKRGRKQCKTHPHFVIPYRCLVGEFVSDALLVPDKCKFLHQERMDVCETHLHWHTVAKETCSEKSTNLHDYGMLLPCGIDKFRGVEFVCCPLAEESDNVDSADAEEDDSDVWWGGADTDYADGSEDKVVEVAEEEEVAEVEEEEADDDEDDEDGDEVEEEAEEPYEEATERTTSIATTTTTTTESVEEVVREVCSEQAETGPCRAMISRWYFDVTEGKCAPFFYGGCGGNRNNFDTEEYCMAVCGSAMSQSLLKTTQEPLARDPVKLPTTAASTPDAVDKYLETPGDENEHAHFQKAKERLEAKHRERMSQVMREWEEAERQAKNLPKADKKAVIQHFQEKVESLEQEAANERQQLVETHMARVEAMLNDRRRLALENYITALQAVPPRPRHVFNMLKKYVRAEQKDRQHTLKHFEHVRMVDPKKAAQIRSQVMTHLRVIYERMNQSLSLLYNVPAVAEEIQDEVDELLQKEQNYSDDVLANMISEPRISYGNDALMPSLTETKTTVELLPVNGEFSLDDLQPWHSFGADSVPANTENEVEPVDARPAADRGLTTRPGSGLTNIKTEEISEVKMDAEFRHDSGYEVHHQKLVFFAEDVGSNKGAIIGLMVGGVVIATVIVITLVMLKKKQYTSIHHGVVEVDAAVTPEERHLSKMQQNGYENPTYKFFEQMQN
Outline: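 Aβ(1-40) or Aβ(1-42) aggregated at 0.5 or 0.25 mg/mL respectively in pH 7.4 buffer (10 mM sodium phosphate, 1 mM EDTA), 37 °C, 36-42 h with shaking. Competition against ¹²⁵I radioligand with fibrils 10-50 nM (final), 10% EtOH, 1 mL. Incubation 3 h room temperature. Bound ligand collected by GF/B filtration, γ-counted. Ki by nonlinear regression. Mean ± SEM, three experiments in duplicate.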

[45] = tested on: Mus musculus; assay: Biodistribution was measured in mice liver 6 hours after intravenous injection of [125I]-labeled styrylbenzene.; format: ADME, organism-based; conditions: in vivo, in the assay text read “thioflavin” for “styrylbenzene”; outline: as §1
[46] = tested on: Mus musculus; assay: Biodistribution was measured in mice spleen 6 hours after intravenous injection of [125I]-labeled thioflavin.; conditions: in vivo

`CN(C)c1ccc(-c2nc3ccc(I)cc3s2)cc1` gave a Dose/organ [1] of 0.05%, a Dose/organ [2] of 0.17% and a Dose/organ [3] of 5.42%. It also gave a Dose/organ [4] of 0.06%, a Dose/organ [5] of 2.24% and a Dose/organ [6] of 0.54%. The Dose/organ [7] was 2.23%, the Dose/organ [8] was 31.62% and the Dose/organ [9] was 0.3%. The Dose/organ [10] was 10.93%, the Dose/organ [11] was 9.21% and the Dose/organ [12] was 0.33%. For the same compound, the Dose/organ [13] was 12.89%, the Dose/organ [14] was 2.93% and the Dose/organ [15] was 12.81%. The Dose/organ [16] was 3.2%, the Dose/organ [17] was 0.2% and the Dose/organ [18] was 7.4%. The Dose/organ [19] was 3.8%, the Dose/organ [20] was 12.8% and the Dose/organ [21] was 0.59%. It also gave a Dose/organ [22] of 0.01%, a Dose/organ [23] of 0.2% and a Dose/organ [24] of 0.17%. It also gave a Dose/organ [25] of 15.74%, a Dose/organ [26] of 0.29% and a Dose/organ [27] of 3.26%. It also gave a Dose/organ [28] of 5.91%, a Dose/organ [29] of 0.03% and a Dose/organ [30] of 0.72%. The Dose/organ [31] was 0.21%, the Dose/organ [32] was 0.78% and the Dose/organ [33] was 17.81%. For the same compound, the Dose/organ [34] was 0.65%, the Dose/organ [35] was 1.57% and the Dose/organ [36] was 1.79%. The Dose/organ [37] was 0.01%, the Dose/organ [38] was 0.2% and the Dose/organ [39] was 1.44%. The Dose/organ [40] was 3.79%, the Dose/organ [41] was 0.6% and the Dose/organ [42] was 0.04%. The Dose/organ [43] was 0.9%, the pKi [44] was less than 5.30 and the Dose/organ [45] was 1.52%. For the same compound, the Dose/organ [46] was 0.04%.
